In ChEMBL document CHEMBL4513216, “Probing the Open Global Health Chemical Diversity Library for Multistage-Active Starting Points for Next-Generation Antimalarials” (ACS Infect Dis, 2020):

Assay: Toxicity liver stage against HepG2, at 10uM
Assay type: cell-based
Design: test concentration 10 uM, cell line HepG2-A16-CD81EGFP
Settings: human, HepG2-A16-CD81EGFP cells; read-out: INHIBITION
Procedure, shortened: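 Uninfected HepG2-A16-CD81EGFP cells, 3 × 10^3 per well, 1536-well, plated on prespotted compound at 10 μM final, parasite-free screening media added to match infected plates; puromycin 10 μM positive, DMSO 0.5% negative; run in parallel with 48 h PbLuc assay at 37 °C, 5% CO2; viability by CellTiter-Glo luminescence, normalized to controls.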

SMILES	cytotoxicity at 10 µM
CC[C@H]1CN2CC[C@H]1C[C@@H]2CNC(=O)Nc1cc(OC)cc(OC)c1	3.39%
CCN1CC(CN2CCOCC2)Oc2ncccc2C1=O (stereo unspecified)	-1.1%
COc1cc(C2CC(=O)Oc3cc(C)[nH]c(=O)c32)ccc1O (stereo unspecified)	-8.64%
CC(=O)CSc1sc2c(O)cc(=O)[nH]c2c1C(N)=O	-3.48%
CN(C)C(=O)CNC(=O)c1cc2c(s1)CCN2S(C)(=O)=O	0.793%
O=C(NCc1cccnc1)c1nc2c(s1)CCCN2c1ncccn1	8.44%
COCCN1C(=O)C[C@H]2[C@H]1CCN2C(=O)c1ccc[nH]1	5.89%
COCC1CN(C(=O)Cc2cccs2)Cc2nnn(C)c21 (stereo unspecified)	4.99%
c1cncc(N2CCOC3(CCCN(c4nncs4)C3)C2)c1 (stereo unspecified)	6.56%
Cc1ncsc1C(=O)N1CCc2nnc(C3CCCCN3C)n2CC1 (stereo unspecified)	3.3%
CC1(c2[nH]ncc2C(N)=O)CCN(c2ncccn2)CC1	0.462%
OCC(CO)N1CCCC(Cc2cnc(Nc3ccccn3)cn2)C1 (stereo unspecified)	-5.97%
COCCC(=O)N1Cc2ccccc2OC2(CCOCC2)C1	-2.53%
O=C(Cc1cccs1)N1CCCCC1c1ccn2ccnc2n1 (stereo unspecified)	-6.58%
CC(C)(N)C(=O)N1CCCC1c1cncc(Oc2ccccc2)n1 (stereo unspecified)	-6.02%
Cc1cccc(CC2COCCN(Cc3nccn3C)C2)n1 (stereo unspecified)	1.61%
CN1CCC(c2cc(C(F)(F)F)n3ccnc3n2)CC1	-9.6%
CCS(=O)(=O)N1CCC(c2cc3n(n2)[C@@H](C(F)(F)F)C[C@@H](C)N3)CC1	0.436%
O=C(Cc1c[nH]c2ncccc12)NCC(O)c1ccccc1F (stereo unspecified)	-3.43%
O=C(NCCC1CCN(CC(F)(F)F)CC1)C1CCCO1 (stereo unspecified)	5.48%
CCNC(=O)C1CCCN(c2ccc(C#N)cc2C(F)(F)F)C1 (stereo unspecified)	1.28%

SMILES	cytotoxicity at 10 µM
CCSc1cncc(N2CCC(NC(=O)C3CCCCC3)CC2)n1	16.8%
Cc1ccccc1CN1CCC(NCC2CNc3ccnn3C2)CC1 (stereo unspecified)	0.0194%
N#Cc1ccc(CNC(=O)NC2CCN(CC(F)F)CC2)cc1	-6.96%
Cc1cc(C)n(C2CCCN(C(=O)c3cccc4[nH]ncc34)C2)n1 (stereo unspecified)	6.22%
Cc1noc(-c2ccc(N(C)Cc3ccncn3)nc2)n1	1.11%
Cc1cc(-c2cccc3c2CCNC3)cnc1-n1cnnc1	-0.972%
Cc1cc(C2CCC2)nc(N2CCC3(CC2)OCCCC3O)n1 (stereo unspecified)	4.28%
Cc1ccc(C2(O)CCN(Cc3nc(C)n4ccccc34)CC2)nc1	3.43%
Cc1ccsc1C(=O)N1CCC(c2nccn2Cc2ccncc2)CC1	0.535%
Cn1ccnc1CN1C[C@@H](CN2CCCCC2)[C@@H](CO)C1	11.7%
O=C(NC[C@H]1CCCN1)c1cc(COc2cccc(C(F)(F)F)c2)[nH]n1	-7.59%
CCc1cnc(N2CCCOC(CN3CCCC3)C2)nc1 (stereo unspecified)	-5.77%
CCC(C)NC(=O)NCc1cc2n(n1)CCCN(C1CCCCC1)C2 (stereo unspecified)	3.11%
CCc1nccc(CN2CCCC(c3nn(C)c(=O)n3CC)C2)n1 (stereo unspecified)	-3.69%
Cc1noc([C@@H]2CCCN2C(=O)C2CCN(C(=O)C3CCC3)CC2)n1	-14.4%
CN(Cc1ccccc1)C1(C(=O)O)Cc2ccccc2C1	1.04%
CC(Cn1cncn1)NCc1nncn1C1CCCCC1 (stereo unspecified)	-10.4%
CCCSc1ncc(Cl)c(C(=O)NC(CCSC)C(=O)O)n1 (stereo unspecified)	-6.44%
Cc1cc(-n2cnnn2)n2ncnc2n1	-5.66%
CCn1ncc(NC(=O)c2cc(C3CC3)nc3c2c(C)nn3C)c1C	-3.32%
CCOC1CCN(C(=O)CN(C)c2cnccn2)CC1	-6.07%

SMILES	cytotoxicity at 10 µM
Cc1nnc2n1CCN(Cc1csc(-c3ncccn3)n1)C2	-38.1%
O=C(c1ccc(-n2cnnn2)cc1)N1CCCC(n2ccnc2)C1 (stereo unspecified)	-24.7%
Cc1cnn(CC2CCCN2C(=O)c2cccc(S(C)(=O)=O)c2)c1 (stereo unspecified)	-10.3%
CCN(Cc1ccc2c(c1)OCO2)C(=O)NC(C)Cn1ccnc1 (stereo unspecified)	-13.2%
CC(C)(C)c1noc(CCC(=O)NCC2CCS(=O)(=O)C2)n1 (stereo unspecified)	-18.1%
CN(C)c1ncccc1CNc1cc(N2CCCC2CO)ncn1 (stereo unspecified)	-8.48%
CN(Cc1nnc2n1CCC2)C(=O)c1ccc2c(c1)CCO2	-9.33%
CCCS(=O)(=O)NC(C)C(=O)NCc1ccc(N2CCN(C)CC2)nc1 (stereo unspecified)	-20.9%
COc1ccccc1CC(=O)N1CCCC1Cn1nc(C)cc1C (stereo unspecified)	-9.37%
N#Cc1cccc(CNC(=O)Nc2cccnc2N2CCCC2)c1	-15.5%
Cc1nc(C)n(C2CCCN(C(=O)Cc3csc(C(C)C)n3)C2)n1 (stereo unspecified)	-15.8%
COC(=O)C(NC(=O)COC1CCCC1)c1cc(F)ccc1F (stereo unspecified)	-9.06%
COCCCNC(=O)CN(C)C(=O)c1cc(C)ccc1N(C)C(C)C	-4.84%
Cc1cnn(CC2CN(Cc3nccn3C)CCO2)c1 (stereo unspecified)	-2.06%
CC(=O)Nc1nc(CN2CCn3c(nnc3C3CC3)C2)cs1	-7.91%
Cc1nnc(CN2CCC(N(C)Cc3nnc(C4CC4)n3C)C2)o1 (stereo unspecified)	-5.36%
CC(C(=O)N1CCCN(c2ccc(C#N)cc2)CC1)n1ccnc1 (stereo unspecified)	-9.75%
COc1c(CNCc2ccc(N(C)C)nc2)c(C(C)C)nn1C	-9.75%
Cc1cc(C)c(CNC(=O)NCCOc2ccc3c(c2)CCC3)c(=O)[nH]1	-23.3%
CC(C)c1ccc(C(C)NC(=O)N2CCC(n3cncn3)CC2)cc1 (stereo unspecified)	-6.18%
Cc1nc(CSCCC(=O)NCc2cccnc2N(C)C)cs1	-9.19%

SMILES	cytotoxicity at 10 µM
Cc1cc(C)n(C2CN(CC(O)COc3ccc(F)cc3)C2)n1 (stereo unspecified)	-10.5%
Cc1nnc2n1CCN(C(=O)COCCOc1ccccc1)C2	0.529%
CCN(Cc1cccc(Cl)c1)Cn1nc(C)c2c(C)onc2c1=O	-13%
O=C(c1ccc(-n2cccn2)nc1)N1CCCN(c2cccnn2)CC1	0.65%
O=C(NCCNc1ccc(C(F)(F)F)cn1)c1cncc(Br)c1	2.24%
O=C(CCc1nccs1)N1CCN(c2ncccn2)CC1	-0.313%
C[C@@H](NC(=O)c1cnccn1)c1c(-c2ccc(Cl)cc2)noc1C(=O)O	4.26%
COCC1c2c(cnn2C)CCN1Cc1cccc(C)c1 (stereo unspecified)	0.951%
c1cnn(CCCO[C@@H]2CC[C@H]3[C@H]2OCCN3CC2CCOCC2)c1	7.77%
CN1Cc2cnn(CC3CCCC3)c2C(COCC2CC2)C1 (stereo unspecified)	-1.6%
c1cncc(O[C@H]2CC[C@H]3[C@H]2OCCN3C2CCC2)c1	-6.69%
Cc1cc(CCC(=O)N(C)C)nc(C2CCCCN2)n1 (stereo unspecified)	-2.39%
Cn1cc(N2CCC3(CCN(Cc4nccs4)C3)C2=O)cn1 (stereo unspecified)	3.76%
COCCN1CCC2(CC1)CN(C(=O)N(C)C)c1ccc(C)cc12	7.74%
CNC(=O)[C@H]1C[C@@H]2CCN(Cc3nccs3)C[C@H]2O1	-75.9%
Cc1noc(C)c1CN1C[C@@H]2C[C@H](C(=O)NCC3CC3)N(C)[C@@H]2C1	-1.24%
COc1ccc(CN2C[C@@H]3OCCN(CCN(C)C)[C@@H]3C2)cc1	-86.9%
CC(C)[C@H](N)CC(=O)Nc1nc(-c2cnc(N3CCOCC3)nc2)cs1	-9.8%
